In brackets after ≈: the same amount, converted by molar mass. Activity calls are given as the source filed them. The calls are words filed in the database; no cut-off is given here.
Legend:
[1] = target: T1, Sodium channel protein type 9 subunit alpha (Homo sapiens, UniProt Q15858); assay: Inhibition of human Nav1.7 expressed in HEK293 cells incubated for 3 to 5 mins at -125 mV holding potential by electrophysiology assay; assay type: cell-based
[2] = target: Sodium channel protein type 9 subunit alpha (Rattus norvegicus, UniProt O08562); assay: Inhibition of rat Nav1.7 expressed in HEK293T cells incubated for 3 to 5 mins at -125 mV holding potential by electrophysiology assay; assay type: cell-based
[3] = AUC (infinity) in Harlan rat at 10 mg/kg, po by LC-MS/MS analysis; assay type: ADME, organism-based; set-up: dose 10 mg/kg, route oral, time infinity; settings: in vivo
Summary of the method: (§1)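 Male fed rats. The IV dose was given in 100% DMSO. The oral dose was given in 1% Tween 80, 2% HPMC, 97% water/NaOH (pH 8.5).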

[4] = Volume of distribution in Harlan rat at 1 mg/kg, iv by LC-MS/MS analysis; assay type: ADME, organism-based; settings: in vivo; summary of the method: as §1
[5] = Oral bioavailability in Harlan rat at 10 mg/kg by LC-MS/MS analysis; assay type: ADME, organism-based; settings: in vivo; summary of the method: as §1
Mus musculus [6] = assay: In vivo inhibition of Nav1.7 in C57BL/6 mouse assessed as reduction in histamine-induced scratching bouts at 300 mg/kg, po administered 4 hrs prior to histamine challenge measured for 15 mins; assay type: functional; settings: C57BL/6, po
Summary of the method: (§2)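 Mice were dosed orally with vehicle, diphenhydramine (30 mg/kg, n = 8) or test article at 30 (n = 9), 100 (n = 10) or 300 (n = 10) mg/kg; vehicle n = 12. All groups received histamine intradermally. Total scratch bouts were counted, with unbound plasma concentration reported per dose. Statistics: one-way ANOVA with Dunnett's test versus vehicle.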

Mus musculus [7] = assay: In vivo inhibition of Nav1.7 in C57BL/6 mouse assessed as reduction in histamine-induced scratching bouts at 30 mg/kg, po administered 4 hrs prior to histamine challenge measured for 15 mins; assay type: functional, organism-based; summary of the method: as §2
[8] = target: T1, Sodium channel protein type 9 subunit alpha; assay: Inhibition of human Nav1.7 expressed in HEK293 cells assessed as reduction in peak inward current by manual whole cell patch clamp electrophysiology assay; assay type: cell-based
[9] = target: Sodium channel protein type 2 subunit alpha (Homo sapiens, UniProt Q99250); assay: Inhibition of human Nav1.2 expressed in CHO cells assessed as reduction in peak inward current by manual whole cell patch clamp electrophysiology assay; assay type: cell-based
[10] = target: Sodium channel protein type 3 subunit alpha (Homo sapiens, UniProt Q9NY46); assay: Inhibition of human Nav1.3 expressed in CHO cells assessed as reduction in peak inward current by manual whole cell patch clamp electrophysiology assay; assay type: cell-based
[11] = target: Sodium channel protein type 4 subunit alpha (Homo sapiens, UniProt P35499); assay: Inhibition of human Nav1.4 expressed in HEK293 cells assessed as reduction in peak inward current by manual whole cell patch clamp electrophysiology assay; assay type: cell-based
[12] = target: Sodium channel protein type 10 subunit alpha (Homo sapiens, UniProt Q9Y5Y9); assay: Inhibition of human Nav1.8 expressed in CHO cells assessed as reduction in peak inward current by manual whole cell patch clamp electrophysiology assay; assay type: cell-based
[13] = target: T1, Sodium channel protein type 9 subunit alpha; assay: Inhibition of human Nav1.7 expressed in HEK293 cells assessed as tonic block at pulse 1 by ionworks quattro electrophysiology assay; assay type: cell-based
[14] = target: T1, Sodium channel protein type 9 subunit alpha; assay: Inhibition of human Nav1.7 expressed in HEK293 cells assessed as use-dependent block at pulse 26 by ionworks quattro electrophysiology assay; assay type: cell-based
[15] = target: T1, Sodium channel protein type 9 subunit alpha; assay: Inhibition of human Nav1.7 at resting/closed state expressed in HEK293 cells at -140 mV holding potential by manual whole cell patch clamp electrophysiology assay; assay type: cell-based
[16] = target: T1, Sodium channel protein type 9 subunit alpha; assay: Inhibition of human Nav1.7 at 20% inactivated state expressed in HEK293 cells at -140 mV holding potential followed by channel inactivation by manual whole cell patch clamp electrophysiology assay; assay type: cell-based
Summary of the method: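 Tested on channels about 20% inactivated.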

[17] = target: T2, Nuclear receptor subfamily 1 group I member 2 (Homo sapiens, UniProt O75469); assay: Induction of human PXR at 10 uM; assay type: ADME
T2 sequence (O75469 whole entry): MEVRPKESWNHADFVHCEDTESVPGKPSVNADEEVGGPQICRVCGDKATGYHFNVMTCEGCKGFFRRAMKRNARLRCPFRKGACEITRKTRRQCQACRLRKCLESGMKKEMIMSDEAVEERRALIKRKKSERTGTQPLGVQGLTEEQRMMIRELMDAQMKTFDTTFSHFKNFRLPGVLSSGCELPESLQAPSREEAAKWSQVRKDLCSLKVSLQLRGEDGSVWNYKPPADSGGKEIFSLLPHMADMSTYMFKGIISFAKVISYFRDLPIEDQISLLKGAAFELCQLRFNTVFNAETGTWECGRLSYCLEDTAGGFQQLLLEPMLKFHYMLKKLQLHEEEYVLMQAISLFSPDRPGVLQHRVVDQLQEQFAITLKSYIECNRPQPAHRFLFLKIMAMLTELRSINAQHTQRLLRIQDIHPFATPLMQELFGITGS

[18] = Unbound plasma concentration in C57BL/6 mouse model of histamine-induced scratching at 30 mg/kg, po administered 4 hrs prior to histamine challenge; assay type: ADME, organism-based; settings: in vivo; summary of the method: as §2
Mus musculus [19] = assay: In vivo inhibition of Nav1.7 in C57BL/6 mouse assessed as unbound plasma concentration required to reduce histamine-induced scratching bouts at 100 mg/kg, po administered 4 hrs prior to histamine challenge measured for 15 mins; assay type: functional, organism-based; summary of the method: as §2
[20] = Apparent passive permeability in MDCK cells at 5 uM after 120 mins by LC/MS/MS analysis; assay type: ADME, cell-based, Canis lupus familiaris; settings: dog
[21] = Protein binding in mouse plasma at 5 uM after 45 mins by LC-MS/MS analysis; assay type: ADME, cell-free; settings: read-out: PPB (converted)
[22] = Free plasma concentration in naive C57BL/6 mouse assessed as effect on basic locomotor movement at 300 mg/kg, po measured after 4 hrs for 60 mins by open field test; assay type: ADME, organism-based; settings: in vivo
Summary of the method: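 Naive mice were dosed orally with vehicle or test article at 30, 100 or 300 mg/kg (n = 10 per group). Total basic movement in an open-field arena was recorded after dosing, and unbound plasma concentration was reported per dose.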

[23] = Unbound plasma concentration in C57BL/6 mouse model of histamine-induced scratching at 300 mg/kg, po administered 4 hrs prior to histamine challenge; assay type: ADME, organism-based; settings: in vivo; summary of the method: as §2
Cytochrome P450 3A4 [24] = target: T3, Cytochrome P450 3A4 (Homo sapiens, UniProt P08684)
Cytochrome P450 2D6 = Cytochrome P450 2D6 (Homo sapiens, UniProt P10635)
Cytochrome P450 2C9 [25] = target: T4, Cytochrome P450 2C9 (Homo sapiens, UniProt P11712)
Cytochrome P450 3A4 [26] = target: T3, Cytochrome P450 3A4; remark: listed apart in the source
Cytochrome P450 2C9 [27] = target: T4, Cytochrome P450 2C9; remark: listed apart in the source
in vitro = settings: rat, liver microsomes
physchem [28] = settings: PBS, pH 7.4
physchem [29] = settings: fasted state simulated intestinal fluid, pH 6.8

T1 sequence (Q15858 whole entry): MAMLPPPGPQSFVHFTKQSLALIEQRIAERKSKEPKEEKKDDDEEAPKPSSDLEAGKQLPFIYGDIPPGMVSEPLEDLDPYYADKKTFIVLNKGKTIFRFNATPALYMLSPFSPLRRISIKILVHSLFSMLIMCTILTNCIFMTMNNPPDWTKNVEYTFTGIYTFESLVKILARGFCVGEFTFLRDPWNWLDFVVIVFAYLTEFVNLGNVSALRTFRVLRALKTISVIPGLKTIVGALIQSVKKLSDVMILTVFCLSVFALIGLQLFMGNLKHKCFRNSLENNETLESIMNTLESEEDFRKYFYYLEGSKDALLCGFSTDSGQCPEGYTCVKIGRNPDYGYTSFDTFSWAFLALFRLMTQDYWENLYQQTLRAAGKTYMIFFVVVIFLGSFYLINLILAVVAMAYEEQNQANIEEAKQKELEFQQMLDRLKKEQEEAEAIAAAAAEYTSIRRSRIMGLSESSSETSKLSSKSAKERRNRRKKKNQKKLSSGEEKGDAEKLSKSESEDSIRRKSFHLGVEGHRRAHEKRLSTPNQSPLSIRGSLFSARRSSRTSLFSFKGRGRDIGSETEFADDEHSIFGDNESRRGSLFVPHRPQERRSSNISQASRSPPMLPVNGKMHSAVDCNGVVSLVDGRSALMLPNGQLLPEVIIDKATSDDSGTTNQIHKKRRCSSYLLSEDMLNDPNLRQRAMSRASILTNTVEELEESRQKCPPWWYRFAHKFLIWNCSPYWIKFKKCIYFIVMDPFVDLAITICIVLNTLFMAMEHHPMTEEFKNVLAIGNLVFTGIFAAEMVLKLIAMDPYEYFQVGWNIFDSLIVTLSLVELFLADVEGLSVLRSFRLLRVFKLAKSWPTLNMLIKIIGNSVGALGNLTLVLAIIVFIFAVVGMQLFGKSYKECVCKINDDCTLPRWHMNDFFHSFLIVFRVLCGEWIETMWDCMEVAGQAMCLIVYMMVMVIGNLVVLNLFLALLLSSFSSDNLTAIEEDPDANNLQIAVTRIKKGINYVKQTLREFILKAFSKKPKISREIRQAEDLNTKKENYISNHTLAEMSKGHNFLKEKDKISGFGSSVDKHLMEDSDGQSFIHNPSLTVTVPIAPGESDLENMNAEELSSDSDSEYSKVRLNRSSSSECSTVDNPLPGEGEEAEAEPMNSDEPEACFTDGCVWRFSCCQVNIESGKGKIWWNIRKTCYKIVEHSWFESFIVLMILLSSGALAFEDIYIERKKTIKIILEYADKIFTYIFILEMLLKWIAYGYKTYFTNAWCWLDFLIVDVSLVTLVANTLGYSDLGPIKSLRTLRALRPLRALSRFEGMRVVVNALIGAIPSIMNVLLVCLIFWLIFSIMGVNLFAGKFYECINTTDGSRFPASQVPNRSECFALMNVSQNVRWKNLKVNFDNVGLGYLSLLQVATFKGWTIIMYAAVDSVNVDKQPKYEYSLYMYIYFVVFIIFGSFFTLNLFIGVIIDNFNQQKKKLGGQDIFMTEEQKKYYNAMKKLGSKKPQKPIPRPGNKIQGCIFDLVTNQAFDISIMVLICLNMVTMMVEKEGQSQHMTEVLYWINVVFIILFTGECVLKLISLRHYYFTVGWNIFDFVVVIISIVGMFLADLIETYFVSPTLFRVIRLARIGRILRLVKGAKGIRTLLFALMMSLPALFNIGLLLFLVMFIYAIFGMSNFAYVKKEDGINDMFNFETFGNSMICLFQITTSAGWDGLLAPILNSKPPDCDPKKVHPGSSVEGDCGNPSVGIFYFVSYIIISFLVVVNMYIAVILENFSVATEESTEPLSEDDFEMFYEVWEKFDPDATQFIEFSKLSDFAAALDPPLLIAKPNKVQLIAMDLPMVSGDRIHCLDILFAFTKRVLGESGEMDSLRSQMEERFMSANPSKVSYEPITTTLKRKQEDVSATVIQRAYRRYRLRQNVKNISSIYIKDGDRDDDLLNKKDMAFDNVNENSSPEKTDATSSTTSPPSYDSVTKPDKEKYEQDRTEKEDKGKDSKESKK
T3 sequence (P08684 whole entry): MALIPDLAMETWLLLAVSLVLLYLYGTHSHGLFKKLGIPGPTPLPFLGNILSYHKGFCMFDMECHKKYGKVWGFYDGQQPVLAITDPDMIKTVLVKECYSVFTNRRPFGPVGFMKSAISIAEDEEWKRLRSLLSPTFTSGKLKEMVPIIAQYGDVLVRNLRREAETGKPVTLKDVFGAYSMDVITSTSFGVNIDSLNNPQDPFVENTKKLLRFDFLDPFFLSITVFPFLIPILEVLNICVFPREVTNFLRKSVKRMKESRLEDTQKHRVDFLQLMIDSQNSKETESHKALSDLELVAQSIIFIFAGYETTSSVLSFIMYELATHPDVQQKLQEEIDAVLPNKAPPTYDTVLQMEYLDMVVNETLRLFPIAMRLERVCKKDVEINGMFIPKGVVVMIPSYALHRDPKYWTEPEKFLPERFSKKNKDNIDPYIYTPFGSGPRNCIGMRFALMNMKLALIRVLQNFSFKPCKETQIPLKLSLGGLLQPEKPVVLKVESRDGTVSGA
T4 sequence (P11712 whole entry): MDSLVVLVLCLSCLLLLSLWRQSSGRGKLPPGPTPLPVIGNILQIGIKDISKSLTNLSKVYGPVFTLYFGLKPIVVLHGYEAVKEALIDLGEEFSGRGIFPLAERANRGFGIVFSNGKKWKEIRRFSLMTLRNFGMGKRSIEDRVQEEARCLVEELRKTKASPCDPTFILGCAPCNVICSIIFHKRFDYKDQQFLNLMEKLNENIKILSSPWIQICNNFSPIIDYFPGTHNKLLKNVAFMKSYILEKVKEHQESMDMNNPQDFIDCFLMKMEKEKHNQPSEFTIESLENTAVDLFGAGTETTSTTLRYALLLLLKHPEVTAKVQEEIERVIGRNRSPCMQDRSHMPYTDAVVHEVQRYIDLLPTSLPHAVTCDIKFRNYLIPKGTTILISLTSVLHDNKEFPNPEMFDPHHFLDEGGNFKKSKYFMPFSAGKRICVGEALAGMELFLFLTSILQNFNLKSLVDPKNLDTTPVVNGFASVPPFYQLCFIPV
Chain of Sodium channel protein type 4 subunit alpha (P35499 whole entry): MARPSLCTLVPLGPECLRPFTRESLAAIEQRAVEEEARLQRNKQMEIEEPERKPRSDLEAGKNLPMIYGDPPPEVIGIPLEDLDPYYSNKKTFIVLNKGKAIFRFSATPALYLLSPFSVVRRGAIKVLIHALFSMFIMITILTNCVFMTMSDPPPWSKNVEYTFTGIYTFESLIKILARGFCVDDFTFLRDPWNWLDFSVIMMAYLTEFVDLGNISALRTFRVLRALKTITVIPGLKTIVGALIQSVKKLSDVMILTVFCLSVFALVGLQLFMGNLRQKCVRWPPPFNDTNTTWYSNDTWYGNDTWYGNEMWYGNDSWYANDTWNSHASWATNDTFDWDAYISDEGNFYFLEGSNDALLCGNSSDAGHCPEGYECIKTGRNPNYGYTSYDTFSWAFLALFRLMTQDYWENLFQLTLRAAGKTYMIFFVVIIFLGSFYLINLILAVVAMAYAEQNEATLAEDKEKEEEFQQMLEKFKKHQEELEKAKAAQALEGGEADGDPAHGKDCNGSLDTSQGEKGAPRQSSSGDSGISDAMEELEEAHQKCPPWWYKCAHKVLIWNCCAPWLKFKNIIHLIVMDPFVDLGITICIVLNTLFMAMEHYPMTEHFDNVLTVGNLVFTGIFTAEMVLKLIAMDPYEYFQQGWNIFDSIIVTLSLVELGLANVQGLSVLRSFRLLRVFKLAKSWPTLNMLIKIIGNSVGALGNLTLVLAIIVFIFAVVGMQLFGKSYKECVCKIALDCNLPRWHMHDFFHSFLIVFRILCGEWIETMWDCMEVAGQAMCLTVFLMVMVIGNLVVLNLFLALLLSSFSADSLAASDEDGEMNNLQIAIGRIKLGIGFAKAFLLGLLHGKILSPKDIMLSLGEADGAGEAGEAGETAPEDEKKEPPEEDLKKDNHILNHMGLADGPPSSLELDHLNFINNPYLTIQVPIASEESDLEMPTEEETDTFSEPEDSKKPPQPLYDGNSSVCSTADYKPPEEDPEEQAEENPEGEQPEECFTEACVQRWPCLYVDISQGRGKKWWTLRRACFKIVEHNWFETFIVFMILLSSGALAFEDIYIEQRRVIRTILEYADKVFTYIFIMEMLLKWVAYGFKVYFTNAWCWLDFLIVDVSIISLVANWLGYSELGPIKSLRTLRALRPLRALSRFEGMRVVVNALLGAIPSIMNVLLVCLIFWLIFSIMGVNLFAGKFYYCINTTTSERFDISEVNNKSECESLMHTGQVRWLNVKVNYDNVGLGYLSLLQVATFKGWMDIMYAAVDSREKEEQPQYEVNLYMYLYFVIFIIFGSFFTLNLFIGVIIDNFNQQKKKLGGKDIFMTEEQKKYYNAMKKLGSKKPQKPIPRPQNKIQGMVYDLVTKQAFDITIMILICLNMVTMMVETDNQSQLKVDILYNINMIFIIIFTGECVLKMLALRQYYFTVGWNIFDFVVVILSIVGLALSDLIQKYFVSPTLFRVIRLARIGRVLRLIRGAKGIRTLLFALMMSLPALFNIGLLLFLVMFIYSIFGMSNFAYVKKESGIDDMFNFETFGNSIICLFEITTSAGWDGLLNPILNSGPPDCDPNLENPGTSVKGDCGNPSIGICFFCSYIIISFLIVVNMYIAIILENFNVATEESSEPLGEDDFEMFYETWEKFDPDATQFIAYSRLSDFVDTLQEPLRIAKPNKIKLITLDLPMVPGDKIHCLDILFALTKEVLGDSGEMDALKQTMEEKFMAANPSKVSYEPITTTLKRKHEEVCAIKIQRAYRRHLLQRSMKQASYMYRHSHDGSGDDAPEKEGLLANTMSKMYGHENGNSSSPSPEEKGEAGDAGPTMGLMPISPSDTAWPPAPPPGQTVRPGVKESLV

- IC50 [1]: 0.069 µM
- IC50 [2]: 3.69 µM
- AUC(0-inf) [3]: 377 µM·h
- Vd [4]: 0.93 L/kg
- bioavailability [5]: > 100%
- IC50 [8]: 0.051 µM
- IC50 [9]: 9.8 µM
- IC50 [10]: 12.5 µM
- IC50 [11]: 1.1 µM
- IC50 [12]: 15.6 µM
- IC50 [13]: 0.044 µM
- IC50 [14]: 0.042 µM
- IC50 [15]: > 30 µM
- IC50 [16]: 0.051 µM
- Activity [17]: 3%
- Cp(f) [18]: 0.294 µM
- Papp at 2 h, 5 µM [20]: 22.4 ×10⁻⁶ cm/s
- fraction unbound at 0.75 h, 5 µM [21]: 0.014
- Cp(f) [22]: 3.72 µM
- Cp(f) [23]: 4.16 µM
- IC50 (Cytochrome P450 3A4 [24]): > 50 µM
- IC50 (Cytochrome P450 2D6): > 50 µM
- IC50 (Cytochrome P450 2C9 [25]): 45.3 µM
- IC50 (Cytochrome P450 3A4 [26]): > 50 µM
- IC50 (Cytochrome P450 2C9 [27]): 49.6 µM
- microsomal CLint at 1 µM (in vitro): < 14 µL/min/mg
- solubility thermodynamic at 24 h (physchem [28]): 398 µM (≈ 194 µg/mL)
- solubility thermodynamic at 24 h (physchem [29]): 500 µM (≈ 243 µg/mL)
SMILES: COc1cc(C(=O)NS(C)(=O)=O)c(F)cc1-c1cnc(Oc2cc(F)ccc2F)c(Cl)c1
- inhibition in vivo at 300 mg/kg (Mus musculus [6]): 75%
- inhibition (Mus musculus [7]): inactive
- Activity (Mus musculus [19]): inactive

Reference: ChEMBL document CHEMBL4428053, “Application of a Parallel Synthetic Strategy in the Discovery of Biaryl Acyl Sulfonamides as Efficient and Selective NaV1.7 Inhibitors” (J Med Chem, 2016)
